Publication PMC5346463 (Anticancer research, 2014)
In brackets after ≈: the same amount, converted by molar mass.

Tests used:
VEGF = assay: Quantitative real-time PCR, VEGF mRNA in MDA-MB-231 cells; assay type: cell-based; settings: 10 μM, 8 h, normalized to Cyclophilin A, n=3
Outline: (§1)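 MDA-MB-231 cells seeded at 3.5×10^5/well in six-well plates overnight. Treated 8 h with 10 μM test compound in medium under hypoxia (1% O2) or normoxia; controls got medium with […] DMSO. Total RNA isolated and reverse-transcribed. SYBR Green qPCR run with 40 ng cDNA/well, normalised to Cyclophilin A, n=3.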

HIF-1α = assay: Western blot of HIF-1α protein expression in MDA-MB-231 cells; assay type: cell-based; settings: hypoxic conditions (1% oxygen)
PHD3 = assay: Quantitative real-time PCR, PHD3 mRNA in MDA-MB-231 cells; assay type: cell-based; settings: 10 μM, 8 h, normalized to Cyclophilin A, n=3
Outline: as §1

HIF1A = assay: Quantitative real-time PCR, HIF1A mRNA in MDA-MB-231 cells; assay type: cell-based; settings: 10 μM, 8 h, normalized to Cyclophilin A, n=3
Outline: as §1

[1] = Aqueous solubility, miniaturized shake-flask with LC-MS/MS; assay type: physicochemical; settings: for Solubility: room temperature
Outline: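 Test compound (1.0 mg) shaken in 1 mL water or pH 7.0 phosphate buffer for 24 h at 450 rpm, room temperature. Suspension spun at 10,000 RPM for 15 min. Supernatant quantified by ESI LC-MS/MS on a PFP column using a 0.1% formic acid/MeOH gradient at 0.4 mL/min.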

[2] = Cytotoxicity, sulforhodamine B; assay type: cell-based; settings: human, MDA-MB-231 cells
Outline: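 MDA-MB-231 cells (DMEM high glucose, 10% FBS, antibiotic/antimycotic) plated at 5,000 cells/well and left to adhere overnight at normoxia. Pre-incubated 1 h with titrated test compound, then cultured at normoxia (21% O2, 5% CO2) or hypoxia (1% O2, 5% CO2). SRB stain after 96 h, OD read at 540 nm. IC50 given as mean±SEM, n=3.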

Compound	VEGF expression (qPCR) (VEGF; hypoxia (1% oxygen))	VEGF expression level (qPCR) (VEGF; normoxia)	HIF-1α protein accumulation under hypoxic stress (western blot) (HIF-1α)	PHD3 mRNA level (qPCR) (PHD3; hypoxia (1% oxygen))	PHD3 mRNA level (qPCR) (PHD3; normoxia)	HIF1A expression (qPCR) (HIF1A; hypoxia (1% oxygen))	HIF1A expression level (qPCR) (HIF1A; normoxia)	Solubility ([1]; Buffer pH 7.0, 24 h shaking)	Solubility ([1]; Water, 24 h shaking)	Aqueous solubility ([1]; buffer pH 7.0)	Aqueous solubility ([1]; water)	IC50 at 96 h [2]
OCc1ccc(-c2nn(Cc3ccccc3)c3ccccc23)o1 [YC-1, 3-(5′-hydroxymethyl-2′-furyl)-1-benzyl indazole]	remained repressed	significantly reduced	not inhibited	insignificant	enhancement of PHD3 mRNA levels	remained repressed	significantly reduced	0.94 µg/mL (≈ 3.09 µM)	1.241 µg/mL (≈ 4.08 µM)	0.9 µg/mL	1.2 µg/mL	–
C[C@H]1O[C@@H](O[C@H]2[C@@H](O)C[C@H](O[C@H]3[C@@H](O)C[C@H](O[C@H]4CC[C@@]5(C)[C@H](CC[C@@H]6[C@@H]5C[C@@H](O)[C@]5(C)[C@@H](C7=CC(=O)OC7)CC[C@]65O)C4)O[C@@H]3C)O[C@@H]2C)C[C@H](O)[C@@H]1O [Digoxin]	–	–	–	–	–	–	–	–	–	–	–	250 ± 50 nM
CC(=O)O[C@@]12CO[C@@H]1C[C@H](O)[C@@]1(C)C(=O)[C@H](O)C3=C(C)[C@@H](OC(=O)[C@H](O)[C@@H](NC(=O)OC(C)(C)C)c4ccccc4)C[C@@](O)([C@@H](OC(=O)c4ccccc4)[C@H]21)C3(C)C [Docetaxel]	–	–	–	–	–	–	–	–	–	–	–	< 5 nM
